According to ChEMBL document CHEMBL4732216, “Design and Characterization of an Intracellular Covalent Ligand for CC Chemokine Receptor 2” (J Med Chem, 2021):
Activity calls are given as the source filed them. The calls are words filed in the database; no cut-off is given here.

Assays:
[1] = molecular target: T1, C-C chemokine receptor type 2 (Homo sapiens, UniProt P41597); assay: Antagonist activity at human CCR2 expressed in human U2OS cell membranes as inhibition of [35S]GTPgammaS binding pre-incubated for 30 mins before CCL2 stimulation and followed by further incubation for 90 mins by scintillation counting method; assay type: functional; conditions: for inhibition: Cell membrane, filed as antagonist
Method in brief: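 Preincubation 30 min at 25 °C with increasing ligand plus EC80 CCL2 (20 nM). [35S]GTPγS 0.3 nM added for 90 min at 25 °C, then filtration and scintillation counting. Basal without ligand/chemokine; pIC50 by sigmoidal fit.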

[2] = Stability in pH 7.4 Tris-HCl containing 5 mM MgCl2 and 0.1% CHAPS assessed as intact compound level measured at room temperature; assay type: physicochemical; conditions: buffer, pH 7.4, 5000 µM
[3] = GSH reactivity at 1 mM in presence of 80 uM reduced glutathione measured at 37 degC for over 4 hrs; assay type: physicochemical; conditions: 1000 µM
[4] = molecular target: T1, C-C chemokine receptor type 2; assay: (§1) Displacement of [3H]-CCR2-RA-(R) from human CCR2b expressed in human U2OS cell membranes assessed as radio ligand binding recovery at 10 times IC50 incubated for 2 hrs after pre-treatment with iodoacetamide for 30 mins and followed by extensive washing and centrifugation cycles before addition of [3H]-CCR2-RA-[R] for 2 hrs by scintillation counting method; conditions: Cell membrane
Target sequence in this assay (P41597 whole entry, looked up): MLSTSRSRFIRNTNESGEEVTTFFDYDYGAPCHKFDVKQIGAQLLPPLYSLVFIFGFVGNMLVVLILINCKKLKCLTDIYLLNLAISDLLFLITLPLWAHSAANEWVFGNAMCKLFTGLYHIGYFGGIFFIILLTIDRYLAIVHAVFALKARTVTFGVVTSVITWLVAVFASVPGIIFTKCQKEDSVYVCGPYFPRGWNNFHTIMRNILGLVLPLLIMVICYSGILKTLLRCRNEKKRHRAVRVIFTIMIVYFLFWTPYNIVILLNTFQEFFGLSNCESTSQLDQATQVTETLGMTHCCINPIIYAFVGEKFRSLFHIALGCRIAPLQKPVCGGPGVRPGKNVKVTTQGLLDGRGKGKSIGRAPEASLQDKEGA

[5] = molecular target: T1, C-C chemokine receptor type 2; assay: Displacement of [3H]-CCR2-RA from human CCR2b expressed in human U2OS cell membranes incubated for 2 hrs by scintillation counting method; conditions: for Activity: Cell membrane, filed as antagonist
Method in brief: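 U2OS-CCR2 membranes (5–30 μg protein) in 50 mM Tris-HCl pH 7.4, 5 mM MgCl2, 0.1% CHAPS. Coincubation 2 h at 25 °C with competitor 0.01 nM–10 μM and ~6 nM [3H]-CCR2-RA. Nonspecific binding with 10 μM JNJ-27141491. GF/B filtration, scintillation counting, IC50 by sigmoidal fit, Ki by Cheng–Prusoff.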

[6] = molecular target: T1, C-C chemokine receptor type 2; assay: as §1, with “N-ethylmaleimide” for “iodoacetamide”; conditions: Cell membrane
Target sequence in this assay (P41597 whole entry, looked up): as above

CHO [7] = assay: as §1, with “CCR2 […] mutant” for “CCR2b”, “CHO” for “human U2OS”, “hrs” for “hrs after pre-treatment with iodoacetamide for 30 mins and”; conditions: Cell membrane
CHO [8] = assay: as §1, with “CCR2 C232S mutant” for “CCR2b”, “CHO” for “human U2OS”, “hrs” for “hrs after pre-treatment with iodoacetamide for 30 mins and”; conditions: Cell membrane
[9] = molecular target: T1, C-C chemokine receptor type 2; assay: Displacement of [3H]-CCR2-RA-(R) from human CCR2b expressed in human U2OS cell membranes pre-incubated for 4 hrs before radio ligand addition and measured after 20 mins by scintillation counting method; parameters: species or system Cell membrane
Target sequence in this assay (P41597 whole entry): as the sequence (P41597 whole entry, looked up) above

CHO [10] = assay: as §1, with “CCR2 C70S mutant” for “CCR2b”, “CHO” for “human U2OS”, “hrs” for “hrs after pre-treatment with iodoacetamide for 30 mins and”; conditions: Cell membrane
[11] = Displacement of [3H]-CCR2-RA-[R] from human CCR2 C232S mutant expressed in CHO cell membranes incubated for 2 hrs by scintillation counting method; parameters: species or system Cell membrane
CHO [12] = assay: as §1, with “CCR2 C75S mutant” for “CCR2b”, “CHO” for “human U2OS”, “hrs” for “hrs after pre-treatment with iodoacetamide for 30 mins and”; conditions: Cell membrane
[13] = molecular target: T1, C-C chemokine receptor type 2; assay: Ratio of IC50 for antagonist activity at human CCR2 expressed in HEK293 cells assessed as inhibition of beta-arrestin recruitment pre-incubated for 20 mins followed by drug wash out before CCL2 stimulation and followed by further incubation for 90 mins by NanoBiT CCR2 assay to IC50 for antagonist activity at human CCR2 expressed in HEK293 cells assessed as inhibition of beta-arrestin recruitment pre-incubated for 20 mins before CCL2 stimulation and followed by further incubation for 90 mins by NanoBiT CCR2 assay
Target sequence in this assay (P41597 whole entry, looked up): as above

[14] = Displacement of [3H]-CCR2-RA-[R] from human CCR2 C75S mutant expressed in CHO cell membranes incubated for 2 hrs by scintillation counting method; parameters: species or system Cell membrane
[15] = molecular target: T1, C-C chemokine receptor type 2; assay: Displacement of [3H]-CCR2-RA-[R] from wild type human CCR2 expressed in CHO cell membranes incubated for 2 hrs by scintillation counting method; parameters: species or system Cell membrane
Target sequence in this assay (P41597 whole entry): as the sequence (P41597 whole entry, looked up) above

[16] = molecular target: T1, C-C chemokine receptor type 2; assay: as §1, with “from wild type” for “from”, “CCR2” for “CCR2b”, “CHO” for “human U2OS”, “hrs” for “hrs after pre-treatment with iodoacetamide for 30 mins and”; conditions: Cell membrane, filed as antagonist
Target sequence in this assay (P41597 whole entry, looked up): as above

[17] = molecular target: T1, C-C chemokine receptor type 2; assay: Antagonist activity at human CCR2 expressed in HEK293 cells assessed as inhibition of beta-arrestin recruitment pre-incubated for 20 mins followed by drug wash out before CCL2 stimulation and followed by further incubation for 90 mins by NanoBiT CCR2 assay based
Target sequence in this assay (P41597 whole entry): as the sequence (P41597 whole entry, looked up) above

[18] = molecular target: T1, C-C chemokine receptor type 2; assay: Antagonist activity at human CCR2 expressed in human U2OS cell membranes as [35S]GTPgammaS binding level at 250 nM pre-incubated for 30 mins before CCL2 stimulation and followed by further incubation for 90 mins by scintillation counting method relative to control; assay type: functional; parameters: scale not given: the % may be the effect or the level left; conditions: Cell membrane, filed as antagonist
Method in brief: (§2)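 U2OS-CCR2 membranes (40 μg) preincubated with or without single compound concentration (600 or 250 nM) in 50 mM Tris-HCl pH 7.4/5 mM MgCl2, then four centrifugation/wash cycles (unwashed: final spin only). Resuspended in buffer with NaCl, EDTA, BSA, saponin 0.5 mg/mL, GDP 10 μM and 20 nM CCL2. 30 min at 25 °C, then [35S]GTPγS 0.3 nM 90 min, filtration; expressed relative to CCL2 alone.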
Target sequence in this assay (P41597 whole entry, looked up): as above

[19] = Displacement of [3H]-CCR2-RA-[R] from human CCR2 C70S/C75S/C232S mutant expressed in CHO cell membranes incubated for 2 hrs by scintillation counting method; parameters: species or system Cell membrane
[20] = molecular target: T1, C-C chemokine receptor type 2; assay: as §1, with “hrs” for “hrs after pre-treatment with iodoacetamide for 30 mins and”; conditions: Cell membrane, filed as antagonist
Target sequence in this assay (P41597 whole entry, looked up): as above

[21] = Displacement of [3H]-CCR2-RA-[R] from human CCR2 C70S mutant expressed in CHO cell membranes incubated for 2 hrs by scintillation counting method; parameters: species or system Cell membrane
[22] = molecular target: T1, C-C chemokine receptor type 2; assay: Antagonist activity at human CCR2 expressed in human U2OS cell membranes as [35S]GTPgammaS binding level at 250 nM pre-incubated for 30 mins followed by drug wash out before CCL2 stimulation and followed by further incubation for 90 mins by scintillation counting method relative to control; assay type: functional; parameters: scale not given: the % may be the effect or the level left; conditions: Cell membrane, filed as antagonist; method in brief: as §2
[23] = molecular target: T1, C-C chemokine receptor type 2; assay: Displacement of [3H]-CCR2-RA-(R) from human CCR2b expressed in human U2OS cell membranes pre-incubated for 0 hrs before radio ligand addition and measured after 20 mins by scintillation counting method; parameters: species or system Cell membrane
Target sequence in this assay (P41597 whole entry): as the sequence (P41597 whole entry, looked up) above

[24] = molecular target: T2, C-C chemokine receptor type 1 (Homo sapiens, UniProt P32246); assay: Antagonist activity at human CCR1 expressed in human U2OS cell membranes as inhibition of [35S]GTPgammaS binding pre-incubated for 30 mins before CCL3 stimulation and followed by further incubation for 90 mins by scintillation counting method; assay type: functional, Cell membrane
T2 sequence (P32246 whole entry): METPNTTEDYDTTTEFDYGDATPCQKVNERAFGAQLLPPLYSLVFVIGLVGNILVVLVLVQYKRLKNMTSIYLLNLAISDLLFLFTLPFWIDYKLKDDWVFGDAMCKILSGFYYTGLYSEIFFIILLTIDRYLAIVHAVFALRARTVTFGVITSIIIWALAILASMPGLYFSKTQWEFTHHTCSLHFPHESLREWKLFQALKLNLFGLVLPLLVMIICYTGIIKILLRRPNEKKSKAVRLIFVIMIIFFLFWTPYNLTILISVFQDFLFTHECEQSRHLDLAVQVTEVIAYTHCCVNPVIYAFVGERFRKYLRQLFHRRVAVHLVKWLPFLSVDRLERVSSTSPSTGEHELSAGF

[25] = molecular target: T1, C-C chemokine receptor type 2; assay: Antagonist activity at human CCR2 expressed in HEK293 cells assessed as inhibition of beta-arrestin recruitment pre-incubated for 20 mins before CCL2 stimulation and followed by further incubation for 90 mins by NanoBiT CCR2 assay based
Target sequence in this assay (P41597 whole entry): as the sequence (P41597 whole entry, looked up) above

## O=C(O)c1ccc(Oc2ccc(Cl)cc2NS(=O)(=O)c2ccc(Cl)c(Cl)c2)cc1
[1]
  inhibition: Dose-dependent effect
[2]
  Stabilty: > 6 h
[3]
  Stabilty: Unstable
[4]
  Activity: 104%
[5]
  Activity: Dose-dependent effect
[6]
  Activity: inactive
CHO [7]
  Activity: inactive
CHO [8]
  Activity: 100%
[9]; read-out: pKi (converted)
  Ki: 6.31 nM
CHO [10]
  Activity: 100%
[11]
  pIC50: 7.9
CHO [12]
  Activity: 100%

## O=C(NCCNC(=O)c1ccc(S(=O)(=O)F)cc1)c1ccc(Oc2ccc(Cl)cc2NS(=O)(=O)c2ccc(Cl)c(C(F)(F)F)c2)cc1
[5]
  Activity: Dose-dependent effect
[5]; read-out: Ki
  Ki: 89 nM
[5]; read-out: pKi (converted)
  Ki: 63.1 nM

## O=C(NCCN=C=S)c1ccc(Oc2ccc(Cl)cc2NS(=O)(=O)c2ccc(Cl)c(C(F)(F)F)c2)cc1
[5]
  Activity: Dose-dependent effect
[5]; read-out: Ki
  Ki: 31 nM

## C=CC(=O)NCCNC(=O)c1ccc(Oc2ccc(Cl)cc2NS(=O)(=O)c2ccc(Cl)c(C(F)(F)F)c2)cc1
[5]
  Activity: Dose-dependent effect
[5]; read-out: Ki
  Ki: 22 nM

## N#CSCCNC(=O)c1ccc(Oc2ccc(Cl)cc2NS(=O)(=O)c2ccc(Cl)c(C(F)(F)F)c2)cc1
[13]
  Ratio IC50: 2.5
[1]
  IC50: 33 nM
  inhibition: Dose-dependent effect
[2]
  Stabilty: > 6 h
[14]
  IC50: 5 nM
  pIC50: 8.4
[15]; read-out: IC50
  IC50: 2 nM
[15]; read-out: pIC50 (converted)
  IC50: 1.58 nM
[3]
  Stabilty: Stable
[4]
  Activity: 93%
[5]
  Activity: Dose-dependent effect
[5]; read-out: Ki
  Ki: 4 nM
[6]
  Activity: inactive
[16]
  Activity: 9%
CHO [7]
  Activity: inactive
[17]
  IC50: 10 nM
CHO [8]; filed as antagonist
  Activity: Active
[9]; read-out: Ki
  Ki: 0.7 nM
[18]
  Activity: -5%
CHO [10]; filed as antagonist
  Activity: Active
[19]
  IC50: 16 nM
  pIC50: 7.8
[20]
  Activity: 27%
[11]
  IC50: 1 nM
  pIC50: 8.8
[21]
  pIC50: 8.4
[22]
  Activity: -24%
[23]; read-out: Ki
  Ki: 2.4 nM
[23]; read-out: pKi (converted)
  Ki: 2 nM
CHO [12]; filed as antagonist
  Activity: 30%
[24]
  IC50: 5010 nM
[25]
  IC50: 4 nM
